This note sets out measurements from ChEMBL document CHEMBL2010756, “New 4-[(5-arylidene-2-arylimino-4-oxo-3-thiazolidinyl)methyl]benzoic acids active as protein tyrosine phosphatase inhibitors endowed with insulinomimetic effect on mouse C2C12 skeletal muscle cells” (Eur J Med Chem, 2012).

Molecules are shown by their SMILES. Active and inactive are the calls of the source. The rule behind the calls is not given here.

The target of series [1] is T1, Tyrosine-protein phosphatase non-receptor type 2 (Homo sapiens, UniProt P17706).
T1 sequence (P17706 whole entry): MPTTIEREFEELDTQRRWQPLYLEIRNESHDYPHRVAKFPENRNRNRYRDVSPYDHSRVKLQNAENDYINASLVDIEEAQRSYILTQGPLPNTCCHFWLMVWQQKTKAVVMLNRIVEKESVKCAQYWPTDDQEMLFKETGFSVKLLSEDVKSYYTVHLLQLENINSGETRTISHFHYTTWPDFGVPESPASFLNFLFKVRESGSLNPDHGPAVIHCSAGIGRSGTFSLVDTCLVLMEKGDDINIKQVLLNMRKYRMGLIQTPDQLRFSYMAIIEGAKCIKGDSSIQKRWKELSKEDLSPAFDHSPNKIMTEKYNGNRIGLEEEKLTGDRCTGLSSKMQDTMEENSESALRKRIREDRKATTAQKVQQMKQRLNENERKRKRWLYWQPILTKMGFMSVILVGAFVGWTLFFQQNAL
The experiment in a line: Competitive inhibition of human recombinant TCPTP using p-nitrophenylphosphate as substrate by Line-Weaver Burk plot.

The target in series [2] is T2, Tyrosine-protein phosphatase non-receptor type 1 (Homo sapiens, UniProt P18031).
T2 sequence (P18031 whole entry): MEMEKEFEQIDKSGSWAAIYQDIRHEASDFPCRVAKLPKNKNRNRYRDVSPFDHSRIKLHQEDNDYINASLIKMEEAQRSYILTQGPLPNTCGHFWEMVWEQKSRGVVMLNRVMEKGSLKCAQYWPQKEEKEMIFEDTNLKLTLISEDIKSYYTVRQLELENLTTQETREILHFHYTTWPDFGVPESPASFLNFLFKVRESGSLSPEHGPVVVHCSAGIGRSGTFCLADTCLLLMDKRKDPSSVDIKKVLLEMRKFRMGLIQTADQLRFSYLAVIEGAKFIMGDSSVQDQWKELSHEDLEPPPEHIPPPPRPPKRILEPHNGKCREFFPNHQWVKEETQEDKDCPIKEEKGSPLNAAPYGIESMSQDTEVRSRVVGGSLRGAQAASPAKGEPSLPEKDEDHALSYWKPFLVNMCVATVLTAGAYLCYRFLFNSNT
The experiment in a line: Competitive inhibition of GST-tagged human recombinant PTP1B expressed in Escherichia coli TB1 using p-nitrophenylphosphate as substrate by Line-Weaver Burk plot. In a few lines:
(§1)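 Human enzymes were expressed in E. coli TB1 as GST fusions and purified on glutathione-Sepharose. GST was removed by thrombin (3 h, 37 °C), followed by gel filtration. Assays ran at 37 °C in pH 7.0 buffer (0.075 M β,β-dimethylglutarate, 1 mM EDTA, 5 mM DTT) with p-nitrophenylphosphate, read at 400 nm. Initial rates were measured in triplicate at differing substrate and inhibitor levels, and apparent Km was plotted against inhibitor concentration to give Ki.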

Series [3] deals with T3, Low molecular weight phosphotyrosine protein phosphatase (Homo sapiens, UniProt P24666).
T3 sequence (P24666 whole entry): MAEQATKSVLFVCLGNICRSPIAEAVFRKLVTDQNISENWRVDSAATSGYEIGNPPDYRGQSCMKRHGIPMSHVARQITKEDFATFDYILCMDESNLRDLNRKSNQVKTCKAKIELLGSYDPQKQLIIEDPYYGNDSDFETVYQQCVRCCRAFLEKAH
The experiment in a line: Competitive inhibition of GST-tagged human recombinant LMW-PTP IF2 expressed in Escherichia coli TB1 using p-nitrophenylphosphate as substrate by Line-Weaver Burk plot. In a few lines:
as §1

For another series, the system named is C2C12. The experiment in a line: Cytotoxicity against mouse C2C12 cells at 25 uM after 2 hrs by MTT assay. Format: cell-based. To be noted: c2c12, 2 h. In a few lines: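 C2C12 myoblasts were differentiated 4 days in DMEM/2% horse serum, then serum-starved 20 h. Compounds at 25 µM final (DMSO vehicle) were given for 2 h. MTT was added at 0.5 mg/ml final, 37 °C for 2 h. Cells were lysed in DMSO and formazan read at 570 nm, expressed as % of DMSO control, mean ± SE of three replicates.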

The species entered for series [4] is Homo sapiens. The experiment in a line: Selectivity ratio of IC50 for human recombinant LMW-PTP IF2 to IC50 for human recombinant LMW-PTP IF1. In outline:
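Recombinant human LMW-PTP IF1 and IF2 (GST cleaved off) were assayed at 37 °C in pH 7.0 β,β-dimethylglutarate/EDTA/DTT buffer. Fixed p-nitrophenylphosphate equal to each isoform's Km was used, with p-nitrophenolate read at 400 nm. IC50 came from fitting vi/v0 against inhibitor concentration to a four-parameter equation. The ratio is IF2 IC50 over IF1 IC50.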

For series [5], the species on record is Homo sapiens. Briefly: Selectivity ratio of IC50 for human recombinant TCPTP to IC50 for human recombinant PTP1B. In outline: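 IC50 values were from initial p-nitrophenylphosphate hydrolysis (400 nm) in pH 7.0 β,β-dimethylglutarate/EDTA/DTT buffer, fitted to a four-parameter equation. PTP1B (recombinant human, GST cleaved) was assayed at 37 °C with substrate at its Km. Commercial recombinant TC-PTP (0.02 µg) was assayed with 2.8 mM p-nitrophenylphosphate, stopped with KOH. The ratio is TC-PTP IC50 over PTP1B IC50.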

Series [6] has as its target T4, Tyrosine-protein phosphatase non-receptor type 1 (Mus musculus) (UniProt P35821).
T4 sequence (whole entry): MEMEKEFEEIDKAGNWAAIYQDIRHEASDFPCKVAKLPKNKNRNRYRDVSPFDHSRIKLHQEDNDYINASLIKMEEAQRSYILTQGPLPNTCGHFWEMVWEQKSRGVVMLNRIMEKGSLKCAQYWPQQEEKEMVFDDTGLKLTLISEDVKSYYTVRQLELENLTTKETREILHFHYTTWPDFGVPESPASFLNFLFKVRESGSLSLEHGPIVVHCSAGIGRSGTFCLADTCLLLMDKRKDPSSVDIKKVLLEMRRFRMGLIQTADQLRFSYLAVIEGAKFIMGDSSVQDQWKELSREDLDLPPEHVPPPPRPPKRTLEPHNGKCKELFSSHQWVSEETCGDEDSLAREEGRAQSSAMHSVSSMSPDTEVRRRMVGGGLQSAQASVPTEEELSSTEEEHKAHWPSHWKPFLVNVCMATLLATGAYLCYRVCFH
The experiment in a line: Inhibition of PTP1B in mouse C2C12 cells assessed as increase in insulin receptor beta tyrosine phosphorylation at 25 uM. It is filed as cell-based. In outline:
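Differentiated, 20 h serum-starved C2C12 myotubes were exposed to 25 µM compound (1.2% DMSO) for 90 min at 37 °C. Insulin 10 nM for 30 min served as positive control. Lysates in SDS sample buffer were run on SDS-PAGE and western blotted for phospho-IRβ, normalized to actin, in at least three experiments.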

Series [7] addresses T4, Tyrosine-protein phosphatase non-receptor type 1 (Mus musculus). Briefly: Inhibition of PTP1B in mouse C2C12 cells assessed as increase in intracellular 2-deoxyglucose uptake using [3H]glucose as substrate at 25 uM after 90 mins by scintillation counting. Format: cell-based. In a few lines: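 C2C12 myotubes were differentiated and serum-starved 20 h, then treated 90 min with 25 µM compound (1.2% DMSO). Insulin 10 nM for 30 min was the positive control. 0.1 µCi 2-deoxy-D-[3H]glucose in Ringer–Hepes was taken up 15 min at 37 °C. Cells were washed with cold PBS, lysed in 0.2 M NaOH and counted by scintillation, normalized to protein. Mean ± SE of three replicates.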

In series [8] the target is T3, Low molecular weight phosphotyrosine protein phosphatase. Briefly: Competitive inhibition of GST-tagged human recombinant LMW-PTP IF1 expressed in Escherichia coli TB1 using p-nitrophenylphosphate as substrate by Line-Weaver Burk plot. In outline: as §1

For `O=C(O)c1ccc(CN2C(=O)/C(=C/c3ccc4ccccc4c3)S/C2=N\c2ccc(C(F)(F)F)cc2)cc1`, the IC50 (commonly the midpoint of a concentration-inhibition curve) in series [1] was 20.2 µM; in series [2] it was 2.4 µM; in series [3], 15.2 µM; in series [8], 5.8 µM. Besides, the Activity entry in the series on C2C12 was “Non-toxic”. Also, the values for the Ratio IC50 in the series listed under Homo sapiens [4] and in the series listed under Homo sapiens [5] were over 3 and over 2, respectively. Moreover, the inhibition result in series [6] and in series [7] was “Active” in each case.
Consider `COc1ccc(/N=C2\S/C(=C\c3ccc4ccccc4c3)C(=O)N2Cc2ccc(C(=O)O)cc2)cc1`, for which the IC50 came out at 27 µM in series [1], 9 µM in series [2], 11.7 µM in series [3] and 11.6 µM in series [8]. In addition, the Activity result with C2C12 is “Non-toxic”. For the same compound, the Ratio IC50 in the series filed under Homo sapiens [5] was over 2.
For `COc1ccc(/N=C2\S/C(=C\c3cccc(OCc4ccccc4)c3)C(=O)N2Cc2ccc(C(=O)O)cc2)cc1`, the IC50 in series [1] is 11.6 µM; in [2] it was 5.1 µM; in series [3], 17.5 µM; in series [8], 9.6 µM. In the series with C2C12, the Activity result is “Non-toxic”. Besides, the Ratio IC50 in the series filed under Homo sapiens [4] was over 3; in the series listed under Homo sapiens [5], over 2. For the same compound, the inhibition entry in [6] is “Active”. Further, the inhibition result in series [7] was “inactive”.
As for `O=C(O)c1ccc(CN2C(=O)/C(=C/c3ccc(OCc4ccccc4)cc3)S/C2=N\c2ccc(C(F)(F)F)cc2)cc1`, the IC50 worked out at 2.2 µM in series [1], 1.4 µM in [2], 25.4 µM in series [3] and 4 µM in [8]. For the same compound, in [2], the Ki (commonly a dissociation constant, usually derived from enzyme kinetics or from competition with a known ligand) amounted to 1.2 µM. Besides, the Activity entry in the series with C2C12 is given as “Non-toxic”. Also, the Ratio IC50 is over 3 in the series filed under Homo sapiens [4] and over 2 in the series listed under Homo sapiens [5]. Further, the inhibition result in series [6] and in [7] was “Active” throughout.
Take `COc1ccc(/N=C2\S/C(=C\c3ccc(Oc4ccccc4)cc3)C(=O)N2Cc2ccc(C(=O)O)cc2)cc1`: the IC50 in [1] worked out at 7.1 µM; in series [2] it was 2.5 µM; in [3], 18 µM; in [8] it was 11.2 µM. For the same compound, the Activity entry in the series with C2C12 is on record as “Non-toxic”. In the series listed under Homo sapiens [5], the Ratio IC50 is over 2. In addition, the inhibition entry in [6] was “Active”. Also, in series [7], the inhibition result is “inactive”.
As for `COc1ccc(/N=C2\S/C(=C\c3ccc(OCc4ccccc4)cc3)C(=O)N2Cc2ccc(C(=O)O)cc2)cc1`, the IC50 in [1] turned out to be 9.5 µM; in [2], 3 µM; in series [3], 9.1 µM; in [8], 6.4 µM. The Activity result in the series on C2C12 is reported as “Non-toxic”. Further, the Ratio IC50 in the series filed under Homo sapiens [4] is 1.4; in the series filed under Homo sapiens [5], over 2. The inhibition result in [6] and in series [7] was “inactive” each time.
For the compound `COc1ccc(/N=C2\S/C(=C\c3cccc(Oc4ccccc4)c3)C(=O)N2Cc2ccc(C(=O)O)cc2)cc1`, the IC50 in [1] amounted to 20.5 µM; in series [2], 10.9 µM; in [3] it was 21.8 µM; in series [8], 12 µM. For the same compound, the Activity result with C2C12 was “Non-toxic”. Moreover, the results for the Ratio IC50 in the series filed under Homo sapiens [4] and in the series filed under Homo sapiens [5] were over 3 and over 2, respectively. Besides, in series [6], the inhibition result is “Active”. The inhibition entry in series [7] was “inactive”.
Regarding `O=C(O)c1ccc(CN2C(=O)/C(=C/c3cccc(Oc4ccccc4)c3)S/C2=N\c2ccc(C(F)(F)F)cc2)cc1`, the IC50 in series [1] was 20.6 µM; in series [2] it was 10.4 µM; in series [3] it was over 150 µM; in [8] it was 13.7 µM. Further, in the series with C2C12, the Activity result is listed as “Non-toxic”. For the same compound, the Ratio IC50 in the series filed under Homo sapiens [4] was over 3; in the series filed under Homo sapiens [5] it was 2. Also, the inhibition entry in series [7] is “Active”.
As for `O=C(O)c1ccc(CN2C(=O)/C(=C/c3ccc(Oc4ccccc4)cc3)S/C2=N\c2ccc(C(F)(F)F)cc2)cc1`, the IC50 in series [1] is 15.6 µM; in series [2] it was 2.2 µM; in series [3], 33.2 µM; in [8], 7.3 µM. Also, the Activity entry in the series on C2C12 was “Non-toxic”. For the same compound, the results for the Ratio IC50 in the series filed under Homo sapiens [4] and in the series filed under Homo sapiens [5] were over 3 and 7.1, respectively.
Take `O=C(O)c1ccc(CN2C(=O)/C(=C/c3cccc(OCc4ccccc4)c3)S/C2=N\c2ccc(C(F)(F)F)cc2)cc1`: the IC50 in series [1] was over 100 µM; in [2], 5.6 µM; in series [3] it was over 150 µM; in series [8] it was 12 µM. Moreover, the Activity result with C2C12 was “Non-toxic”. Further, the Ratio IC50 in the series filed under Homo sapiens [4] is over 3; in the series listed under Homo sapiens [5], over 2. The inhibition entry in series [6] and in series [7] was “Active” each time.
